Measurements from different studies.
Protocols differ between the studies behind these lines.
Target: Mitogen-activated protein kinase kinase kinase 9 (MAP3K9, Homo sapiens, UniProt P80192)

`Nc1c(C(=O)NCc2ccc(C(=O)NCCCC3CCCCC3)cc2)cnn1-c1ccccc1` has a remaining binding of 96% (cell-free assay; competition with immobilised ligand; 0.1 µM).
With `N#Cc1ccccc1CSc1nnc2c(n1)[nH]c1ccccc12` the remaining binding was 98% (binding; competition with immobilised ligand; 10 µM).
`N#Cc1ccc(Nc2ccc3[nH]c(=O)[nH]c3c2)c(Cl)c1` has a remaining binding of 100% (cell-free assay; competition with immobilised ligand; 1 µM).
`N[C@H]1CCN(c2nccc(-c3cnn4ncccc34)n2)C1` gave a remaining binding of 87% (binding; 1 µM).
`CNC(=O)[C@@H]1CC[C@@H](n2c(-c3ccc4cnccc4c3)nc3ccc(C(=O)NCc4cccc(C(N)=O)c4)cc32)C1` gave a remaining binding of 100% (binding; competition with immobilised ligand; 1 µM).
The remaining binding of `O=C(c1ccc(Nc2ncc(Cl)c(-c3cc4ccccc4s3)n2)cc1)N1CCC(N2CCCC2)CC1` is reported as 4.3% (binding; competition with immobilised ligand; 1 µM).
With `C[C@@H]1CN(c2ccc3ncc(-c4ccc5[nH]nc(C6CC6)c5c4)n3n2)C[C@H](C)O1` the remaining binding was 96% (binding; competition with immobilised ligand; 50 nM).
For `CC1CCCN1c1nccc(-c2cnn3ncccc23)n1` (stereo not shown), the remaining binding was 100% (binding; 1 µM).
`CC(C)(C)c1ccc(-c2nc(CBr)nn2-c2cccc(O)c2)cc1` gave a remaining binding of 91% (cell-free assay; competition with immobilised ligand; 10 µM).
With `CC(=O)C1=C(C)N(c2cccc(C(F)(F)F)c2)C(=O)N[C@@H]1c1ccc(C#N)nc1` the remaining binding was 94% (cell-free assay; competition with immobilised ligand; 1 µM).
The remaining binding of `CCN1CCN(Cc2ccc(C(=O)Nc3ccc(C)c(Oc4ccc5c(c4)CC(=O)N5)c3)cc2C(F)(F)F)CC1` is reported as 100% (binding; competition with immobilised ligand; 1 µM).
For `O=C(NS(=O)(=O)c1ccc(NCC2CCOCC2)c([N+](=O)[O-])c1)c1ccc(N2CCN(Cc3ccc(C(F)(F)F)cc3-c3ccc(Cl)cc3)CC2)cc1Oc1cnc2[nH]ccc2c1`, the remaining binding was 100% (cell-free assay; competition with immobilised ligand; 1 µM).
`COc1ccnn2ncc(-c3ccnc(N(C)C)n3)c12` gave a remaining binding of 91% (binding; 1 µM).
The remaining binding of `O=C(Nc1c[nH]nc1C(=O)NC1CCNCC1)c1cc(F)cc(F)c1` is reported as 100% (binding; competition with immobilised ligand; 1 µM).
The remaining binding of `C[C@H](NC(=O)c1cnc2n1[C@](C)(Cc1ccc(C#N)cc1)C(=O)N2c1cc(Cl)c(F)c(Cl)c1)C(=O)NC1(c2ccccn2)CC1` is reported as 100% (cell-free assay; competition with immobilised ligand; 1 µM).
With `CN(C)c1nccc(-c2cnn3ncccc23)n1` the remaining binding was 100% (binding; 1 µM).
`COc1cnc(Nc2cccc(S(N)(=O)=O)c2)nc1N1CCN(c2ccccc2)CC1` gave a remaining binding of 73% (binding; competition with immobilised ligand; 1 µM).
For `CN(C)C(=O)Cn1cc(-c2nc([C@@](C)(c3ccc(-c4cnc(N)nc4)cc3)C3CC3)no2)cn1`, the remaining binding was 100% (cell-free assay; competition with immobilised ligand; 1 µM).
The remaining binding of `C[C@@H]1CCN(c2nccc(-c3cnn4ncccc34)n2)C1` is reported as 100% (binding; 1 µM).
`Cc1cnc(Nc2ccc(C(=O)N3CCC(N4CCCC4)CC3)cc2)nc1-c1cc2ccccc2s1` gave a remaining binding of 3.3% (binding; competition with immobilised ligand; 1 µM).
`c1cncc(-c2cccc(Nc3nccc(NC4CCCCC4)n3)c2)c1` has a remaining binding of 19% (binding; competition with immobilised ligand; 10 µM).
For `O=C(c1ccc(Nc2ncc(Cl)c(-c3ccc(Cl)s3)n2)cc1)N1CCC(N2CCCC2)CC1`, the remaining binding was 8.9% (binding; competition with immobilised ligand; 1 µM).
For `CN(C)c1ncnc(-c2ccc3nc(Nc4cc(CN5CCN(C(=O)CC(F)(F)F)CC5)ccn4)[nH]c3c2)c1Cl`, the remaining binding was 90% (cell-free assay; competition with immobilised ligand; 1 µM).
For `CN(C)c1ncc(F)c(-c2cnn3ncccc23)n1`, the remaining binding was 100% (binding; 1 µM).
`FC(F)(F)Oc1cccc(-c2cnc3ccc(-c4ccncc4)nn23)c1` has a remaining binding of 77% (cell-free assay; competition with immobilised ligand; 5 µM).
